Source: ChEMBL document CHEMBL3400039, “Design, synthesis and in vitro cell-based evaluation of the anti-cancer activities of hispolon analogs” (Bioorg Med Chem, 2015)
Calls of active or inactive are those of the source. No cut-off for these calls is given here.

tested on: S1; assay: (§1) Cytotoxicity against human S1 cells after 72 hrs by MTT assay; format: functional, cell-based; conditions: not given
Outline: (§2)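 Cells kept as adherent monolayers in DMEM with 10% FBS, 37°C, 5% CO2. Trypsin-harvested, seeded at 5 × 10^3 cells/well, then exposed to compound at 0.1 to 100 µM for 72 h. MTT (4 mg/ml) added for 4 h, formazan dissolved in DMSO, absorbance read at 570 nm. At least three experiments, each in triplicate; mean±SD.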

SMILES | Activity
COc1cc(/C=C/C(=O)CC(C)=O)ccc1O | Dose-dependent effect

tested on: not listed separately; assay: as §1; format: functional, cell-based; conditions: S1, 72 h; outline: as §2

SMILES | IC50 [µM]
CC(=O)/C=C(O)/C=C/c1ccc(O)c(O)c1 [HISPOLON] | 8.4
COc1ccc(/C=C/C(=O)CC(C)=O)cc1OC | 9.3
Cc1cc(/C=C/c2ccc(O)c(O)c2)on1 | 7.9
COc1cc(/C=C/C(=O)CC(C)=O)ccc1O | 1.8

tested on: not listed separately; assay: (§3) Cytotoxicity against human PC3 cells after 72 hrs by MTT assay; format: functional, cell-based; conditions: PC-3, 72 h; outline: as §2

SMILES | IC50 [µM]
CC(=O)/C=C(O)/C=C/c1ccc(O)c(O)c1 [HISPOLON] | 12.9
COc1ccc(/C=C/C(=O)CC(C)=O)cc1OC | 8.9
Cc1cc(/C=C/c2ccc(O)c(O)c2)on1 | 3.3
COc1cc(/C=C/C(=O)CC(C)=O)ccc1O | 6.3

tested on: PC-3; assay: as §3; format: functional, cell-based; conditions: not given; outline: as §2

SMILES | Activity
COc1cc(/C=C/C(=O)CC(C)=O)ccc1O | Dose-dependent effect

tested on: HEK293; assay: Ratio of IC50 for HEK293 cells expressing pcDNA3.1 to IC50 for human DU145 cells; conditions: not given
Outline: (§4)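 Selectivity ratio of the IC50 in empty-vector HEK293/pcDNA3.1 cells to the IC50 in each cancer line. IC50s from the 72 h MTT assay (0.1–100 µM, Bliss method, ≥3 experiments in triplicate).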

SMILES | Ratio IC50
COc1cc(/C=C/C(=O)CC(C)=O)ccc1O | 3

tested on: not listed separately; assay: Cytotoxicity against mouse NIH/3T3 cells after 72 hrs by MTT assay; format: cell-based; conditions: NIH3T3, 72 h; outline: as §2

SMILES | IC50 [µM]
CC(=O)/C=C(O)/C=C/c1ccc(O)c(O)c1 [HISPOLON] | 51.2
COc1ccc(/C=C/C(=O)CC(C)=O)cc1OC | 18.1
Cc1cc(/C=C/c2ccc(O)c(O)c2)on1 | 26.2

tested on: not listed separately; assay: Potency index, ratio of IC50 for hispolon to IC50 for compound for human S1 cells after 72 hrs by MTT assay; format: functional; conditions: not given
Outline: (§5)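 Ratio of the hispolon IC50 to the analog IC50 in the same cancer line. Both IC50s come from the 72 h MTT assay (0.1–100 µM), with survival curves fitted by the Bliss method.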

SMILES | Ratio IC50
COc1cc(/C=C/C(=O)CC(C)=O)ccc1O | 4.7

tested on: HCT-116; assay: Induction of apoptosis in human HCT116 cells at 5 uM after 4 hrs by Alexa fluor 488 annexin V staining based flow cytometry (reference value: 5.58%); format: functional; conditions: not given
Outline: (§6)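 HCT-116 cells in 6-well plates, exposed in complete medium with or without compound (0.5 or 5 µM) for 4 h. Harvested and stained with MitoTracker Red for 30 min at 37°C, washed in PBS, then given Alexa Fluor 488 annexin V in annexin-binding buffer for 15 min. Flow cytometry with emission read at 530 and 585 nm; quadrant analysis against untreated control.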

SMILES | Activity [%]
COc1cc(/C=C/C(=O)CC(C)=O)ccc1O | 11.69

tested on: HEK293; assay: Ratio of IC50 for HEK293 cells expressing pcDNA3.1 to IC50 for human HCT116 cells; conditions: not given; outline: as §4

SMILES | Ratio IC50
COc1cc(/C=C/C(=O)CC(C)=O)ccc1O | 11

tested on: PC-3; assay: Potency index, ratio of IC50 for hispolon to IC50 for compound for human PC3 cells after 72 hrs by MTT assay; format: functional; conditions: not given; outline: as §5

SMILES | Ratio IC50
COc1cc(/C=C/C(=O)CC(C)=O)ccc1O | 2

tested on: HCT-116; assay: Potency index, ratio of IC50 for hispolon to IC50 for compound for human HCT116 cells after 72 hrs by MTT assay; format: functional; conditions: not given; outline: as §5

SMILES | Ratio IC50
COc1cc(/C=C/C(=O)CC(C)=O)ccc1O | 3.7

tested on: HEK293; assay: Cytotoxicity against HEK293 cells expressing pcDNA3.1 after 72 hrs by MTT assay; format: cell-based; conditions: Homo sapiens, HEK293, 72 h; outline: as §2

SMILES | IC50 [µM]
CC(=O)/C=C(O)/C=C/c1ccc(O)c(O)c1 [HISPOLON] | 7.3
COc1ccc(/C=C/C(=O)CC(C)=O)cc1OC | 8.2
Cc1cc(/C=C/c2ccc(O)c(O)c2)on1 | 13
COc1cc(/C=C/C(=O)CC(C)=O)ccc1O | 15.8

tested on: not listed separately; assay: (§7) Cytotoxicity against human HCT116 cells after 72 hrs by MTT assay; format: functional, cell-based; conditions: HCT-116, 72 h; outline: as §2

SMILES | IC50 [µM]
CC(=O)/C=C(O)/C=C/c1ccc(O)c(O)c1 [HISPOLON] | 5.2
COc1ccc(/C=C/C(=O)CC(C)=O)cc1OC | 4.7
Cc1cc(/C=C/c2ccc(O)c(O)c2)on1 | 5.3
COc1cc(/C=C/C(=O)CC(C)=O)ccc1O | 1.4

tested on: HCT-116; assay: as §7; format: functional, cell-based; conditions: not given; outline: as §2

SMILES | Activity
COc1cc(/C=C/C(=O)CC(C)=O)ccc1O | Dose-dependent effect

tested on: HCT-116; assay: Induction of morphological changes in human HCT116 cells assessed as increase in cell size at 1 uM after 68 hrs by inverted microscopy; format: functional, cell-based; conditions: not given
Outline: (§8)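 Cells grown in DMEM/10% FBS and treated in triplicate for 68 h. Photographed with an inverted microscope at 20X alongside untreated wells. Images scored double-blind for cell size, shape, number and debris.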

SMILES | Activity
COc1cc(/C=C/C(=O)CC(C)=O)ccc1O | Active

tested on: HCT-116; assay: Reduction in mitochondrial membrane potential in human HCT116 cells after 4 hrs by Mitotracker red staining based flow cytometry (reference value: 27.56%); format: functional, cell-based; conditions: not given; outline: as §6

SMILES | Activity
COc1cc(/C=C/C(=O)CC(C)=O)ccc1O | Dose-dependent effect

tested on: HCT-116; assay: Reduction in mitochondrial membrane potential in human HCT116 cells at 0.5 uM after 4 hrs by Mitotracker red staining based flow cytometry (reference value: 27.56%); format: functional; set-up: scale not given: the % may be the effect or the level left; conditions: not given; outline: as §6

SMILES | Activity [%]
COc1cc(/C=C/C(=O)CC(C)=O)ccc1O | 84.88

tested on: HEK293; assay: Resistance index, ratio of IC50 for HEK293 cells expressing ABCB1 to IC50 for HEK293 cells expressing pcDNA3.1; set-up: species or system Homo sapiens; conditions: not given
Outline: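 Fold resistance is the IC50 in P-glycoprotein-overexpressing HEK293/ABCB1 cells divided by the IC50 in empty-vector HEK293/pcDNA3.1 cells. IC50s from the 72 h MTT assay; paclitaxel was the positive-control ABCB1 substrate.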

SMILES | Ratio IC50
CC(=O)/C=C(O)/C=C/c1ccc(O)c(O)c1 [HISPOLON] | 1.3
COc1ccc(/C=C/C(=O)CC(C)=O)cc1OC | 1.3
Cc1cc(/C=C/c2ccc(O)c(O)c2)on1 | 0.9
COc1cc(/C=C/C(=O)CC(C)=O)ccc1O | 1.2

tested on: HEK293; assay: Cytotoxicity against HEK293 cells expressing ABCB1 after 72 hrs by MTT assay; format: functional, cell-based; conditions: Homo sapiens, HEK293, 72 h; outline: as §2

SMILES | IC50 [µM]
CC(=O)/C=C(O)/C=C/c1ccc(O)c(O)c1 [HISPOLON] | 9.6
COc1ccc(/C=C/C(=O)CC(C)=O)cc1OC | 10.6
Cc1cc(/C=C/c2ccc(O)c(O)c2)on1 | 11.8
COc1cc(/C=C/C(=O)CC(C)=O)ccc1O | 18.9

tested on: DU-145; assay: Cytotoxicity against human DU145 cells after 72 hrs by MTT assay; format: functional, cell-based; conditions: not given; outline: as §2

SMILES | Activity
COc1cc(/C=C/C(=O)CC(C)=O)ccc1O | Dose-dependent effect

same assay, conditions: DU-145, 72 h

SMILES | IC50 [µM]
CC(=O)/C=C(O)/C=C/c1ccc(O)c(O)c1 [HISPOLON] | 28.6
COc1ccc(/C=C/C(=O)CC(C)=O)cc1OC | 8.2
Cc1cc(/C=C/c2ccc(O)c(O)c2)on1 | 10.5
COc1cc(/C=C/C(=O)CC(C)=O)ccc1O | 5.2

tested on: HEK293; assay: Ratio of IC50 for HEK293 cells expressing pcDNA3.1 to IC50 for human S1 cells; conditions: not given; outline: as §4

SMILES | Ratio IC50
COc1cc(/C=C/C(=O)CC(C)=O)ccc1O | 9

tested on: PC-3; assay: Induction of morphological changes in human PC3 cells assessed as increase in cell size at 1 uM after 68 hrs by inverted microscopy; format: functional, cell-based; conditions: not given; outline: as §8

SMILES | Activity
COc1cc(/C=C/C(=O)CC(C)=O)ccc1O | Active

tested on: HCT-116; assay: Induction of apoptosis in human HCT116 cells at 0.5 uM after 4 hrs by Alexa fluor 488 annexin V staining based flow cytometry (reference value: 5.58%); format: functional; conditions: not given; outline: as §6

SMILES | Activity [%]
COc1cc(/C=C/C(=O)CC(C)=O)ccc1O | 2.64

tested on: MCF7; assay: Cytotoxicity against human MCF7 cells after 72 hrs by MTT assay; format: functional, cell-based; conditions: not given; outline: as §2

SMILES | Activity
COc1cc(/C=C/C(=O)CC(C)=O)ccc1O | Dose-dependent effect

same assay, conditions: MCF7, 72 h

SMILES | IC50 [µM]
CC(=O)/C=C(O)/C=C/c1ccc(O)c(O)c1 [HISPOLON] | 7.9
COc1ccc(/C=C/C(=O)CC(C)=O)cc1OC | 10.6
Cc1cc(/C=C/c2ccc(O)c(O)c2)on1 | 6.3
COc1cc(/C=C/C(=O)CC(C)=O)ccc1O | 7.4

tested on: HEK293; assay: Ratio of IC50 for HEK293 cells expressing pcDNA3.1 to IC50 for human PC3 cells; conditions: not given; outline: as §4

SMILES | Ratio IC50
COc1cc(/C=C/C(=O)CC(C)=O)ccc1O | 2

tested on: MDA-MB-231; assay: Cytotoxicity against human MDA-MB-231 cells after 72 hrs by MTT assay; format: functional, cell-based; conditions: not given; outline: as §2

SMILES | Activity
COc1cc(/C=C/C(=O)CC(C)=O)ccc1O | Dose-dependent effect

same assay, conditions: MDA-MB-231, 72 h

SMILES | IC50 [µM]
CC(=O)/C=C(O)/C=C/c1ccc(O)c(O)c1 [HISPOLON] | 32.2
COc1ccc(/C=C/C(=O)CC(C)=O)cc1OC | 43.1
Cc1cc(/C=C/c2ccc(O)c(O)c2)on1 | 8.9
COc1cc(/C=C/C(=O)CC(C)=O)ccc1O | 9.7

tested on: HCT-116; assay: Reduction in mitochondrial membrane potential in human HCT116 cells at 5 uM after 4 hrs by Mitotracker red staining based flow cytometry (reference value: 27.56%); format: functional; set-up: scale not given: the % may be the effect or the level left; conditions: not given; outline: as §6

SMILES | Activity [%]
COc1cc(/C=C/C(=O)CC(C)=O)ccc1O | 72.74

tested on: DU-145; assay: Potency index, ratio of IC50 for hispolon to IC50 for compound for human DU145 cells after 72 hrs by MTT assay; format: functional; conditions: not given; outline: as §5

SMILES | Ratio IC50
COc1cc(/C=C/C(=O)CC(C)=O)ccc1O | 5.5

tested on: MDCK; assay: Cytotoxicity against MDCK cells after 72 hrs by MTT assay; format: cell-based; conditions: Canis lupus familiaris; outline: as §2

SMILES | IC50 [µM]
CC(=O)/C=C(O)/C=C/c1ccc(O)c(O)c1 [HISPOLON] | 36.2
COc1ccc(/C=C/C(=O)CC(C)=O)cc1OC | 9.9
COc1cc(/C=C/C(=O)CC(C)=O)ccc1O | 13.1
